Results reported in ChEMBL document CHEMBL1146962, “Design, synthesis, and biological evaluation of a scaffold for iGluR ligands based on the structure of (-)-dysiherbaine” (Bioorg Med Chem Lett, 2006).
The source made the active and inactive calls. The rule behind the calls is not given here.

How the values were obtained:
Format in all cases: functional
[1] = target: T1, Glutamate receptor ionotropic, kainate (Rattus norvegicus) (UniProt P22756+Q01812+P42260+P42264+Q63273); test: Antagonist activity against rat KA receptor assessed by inhibition of kainate-induced membrane current at 100 uM; design: scale not given: the % may be the effect or the level left
In short: (§1)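 Oocytes injected with native rat cerebral cortex mRNA were used. Membrane currents induced by 100 μM kainate were recorded with the test agent present (analogs at 100 μM; CNQX reference at 1 μM). Residual current is reported as a percentage of the kainate control. N = 2-7 oocyte preparations.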

[2] = target: T2, Glutamate NMDA receptor (Rattus norvegicus) (UniProt P35439+Q00959+Q00960+Q00961+Q62645+Q8VHN2+Q9R1M7); test: Antagonist activity against rat NMDA receptor assessed by inhibition of NMDA plus glycine-induced membrane current at 100 uM
In short: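 In rat cortex mRNA-injected oocytes, analogs (100 μM) were tested against currents evoked by 100 μM NMDA plus 100 μM glycine.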

[3] = target: T2, Glutamate NMDA receptor (Rattus norvegicus); test: Agonist activity at rat NMDA receptor in presence of glycine assessed by generation of membrane current at 100 uM relative to control
In short: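 Rat cortex mRNA-injected oocytes. The analog (100 μM) was applied in the presence of 100 μM glycine. The elicited current is expressed relative to a positive control of 100 μM NMDA plus 100 μM glycine.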

[4] = target: T1, Glutamate receptor ionotropic, kainate (Rattus norvegicus); test: Agonist activity at rat KA receptor assessed by generation of membrane current at 100 uM relative to control
[5] = target: T1, Glutamate receptor ionotropic, kainate (Rattus norvegicus); test: Agonist activity at rat KA receptor assessed by generation of membrane current at 100 uM relative to control in presence of 10 uM cyclothiazide
In short: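 Oocytes were injected with rat cerebral cortex mRNA. Each analog at 100 μM was co-applied with 10 μM cyclothiazide (AMPA receptor desensitization inhibitor). Membrane current is given as a percentage of the 100 μM kainate control current, with and without cyclothiazide. N = 2-7 oocyte preparations.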

[6] = target: T1, Glutamate receptor ionotropic, kainate (Rattus norvegicus); test: Antagonist activity against rat KA receptor assessed by inhibition of kainate-induced membrane current at 1 uM; design: scale not given: the % may be the effect or the level left; in short: as §1

| Activity [1] | Activity [2] | Activity [3] | Activity [4] | Activity [5] | Activity [6] | Compound |
| --- | --- | --- | --- | --- | --- | --- |
| 55% | inactive | inactive | inactive | – | – | N[C@@H](C[C@]1(C(=O)O)Cc2ccccc2O1)C(=O)O |
| 95% | inactive | inactive | 6% | 13% | – | Cc1cccc2c1O[C@@](C[C@H](N)C(=O)O)(C(=O)O)C2 |
| – | – | – | – | – | 38% | N#Cc1cc2c(cc1[N+](=O)[O-])=NC(=O)C(=O)N=2 |
| 72% | inactive | 44% | inactive | – | – | Cc1ccc2c(c1)C[C@](C[C@H](N)C(=O)O)(C(=O)O)O2 |
| 100% | inactive | – | inactive | – | – | N[C@@H](C[C@@]1(C(=O)O)Cc2ccccc2O1)C(=O)O |
